According to ChEMBL document CHEMBL5046221, “Identification of Pyrimidine-Based Lead Compounds for Understudied Kinases Implicated in Driving Neurodegeneration” (J Med Chem, 2022):
pIC50: −log10 of the molar value.

Legend:
[1] = Effective permeability in PBS at 7.4 incubated for 5 hrs by PAMPA analysis; format: ADME; conditions: pH 7.4, 5 h
Summary of the method: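 PAMPA: DMSO stocks were diluted in PBS pH 7.4 and placed in the donor compartment, with PBS pH 7.4 in the acceptor, for 5 h. Both compartments were quantified by CLND against a calibration curve, with background nitrogen correction. Effective permeability was calculated from donor and acceptor concentrations using measured rather than assumed solubility.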

[2] = molecular target: T1, Serine/threonine-protein kinase 17A (Homo sapiens, UniProt Q9UEE5); assay: Displacement of tracer K9 from NLuc fused DRAK1 (unknown origin) expressed in HEK293 cells by NanoBRET assay; format: cell-based
T1 sequence (Q9UEE5 whole entry): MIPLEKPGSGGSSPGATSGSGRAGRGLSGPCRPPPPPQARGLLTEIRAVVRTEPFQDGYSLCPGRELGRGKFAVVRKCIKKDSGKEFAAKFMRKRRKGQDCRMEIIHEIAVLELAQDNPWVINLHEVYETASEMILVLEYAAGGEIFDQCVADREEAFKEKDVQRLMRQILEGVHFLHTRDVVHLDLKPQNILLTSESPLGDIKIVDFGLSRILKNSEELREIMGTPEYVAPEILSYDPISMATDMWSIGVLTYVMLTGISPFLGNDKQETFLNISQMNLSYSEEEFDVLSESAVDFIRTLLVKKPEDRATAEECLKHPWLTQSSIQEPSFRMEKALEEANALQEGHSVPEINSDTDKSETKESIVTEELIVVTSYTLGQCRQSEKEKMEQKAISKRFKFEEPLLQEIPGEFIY

[3] = molecular target: MAP/microtubule affinity-regulating kinase 3 (Homo sapiens, UniProt P27448); assay: Displacement of tracer K9 from NLuc fused MARK3 (unknown origin) expressed in HEK293 cells by NanoBRET assay; format: cell-based
[4] = Kinetic solubility of compound in PBS at pH 7.4 incubated for 24 hrs by chemiluminscent nitrogen detection method; format: physicochemical; conditions: buffer, pH 7.4, 24 h
Summary of the method: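 Filtrates were quantified by total chemiluminescent nitrogen determination against a calibration curve, with correction for background nitrogen from DMSO and medium.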

[5] = molecular target: T2, Serine/threonine-protein kinase TBK1 (Homo sapiens, UniProt Q9UHD2); assay: Displacement of tracer K5 from NLuc fused TBK1 (unknown origin) expressed in HEK293 cells by NanoBRET assay; format: cell-based
T2 sequence (Q9UHD2 whole entry): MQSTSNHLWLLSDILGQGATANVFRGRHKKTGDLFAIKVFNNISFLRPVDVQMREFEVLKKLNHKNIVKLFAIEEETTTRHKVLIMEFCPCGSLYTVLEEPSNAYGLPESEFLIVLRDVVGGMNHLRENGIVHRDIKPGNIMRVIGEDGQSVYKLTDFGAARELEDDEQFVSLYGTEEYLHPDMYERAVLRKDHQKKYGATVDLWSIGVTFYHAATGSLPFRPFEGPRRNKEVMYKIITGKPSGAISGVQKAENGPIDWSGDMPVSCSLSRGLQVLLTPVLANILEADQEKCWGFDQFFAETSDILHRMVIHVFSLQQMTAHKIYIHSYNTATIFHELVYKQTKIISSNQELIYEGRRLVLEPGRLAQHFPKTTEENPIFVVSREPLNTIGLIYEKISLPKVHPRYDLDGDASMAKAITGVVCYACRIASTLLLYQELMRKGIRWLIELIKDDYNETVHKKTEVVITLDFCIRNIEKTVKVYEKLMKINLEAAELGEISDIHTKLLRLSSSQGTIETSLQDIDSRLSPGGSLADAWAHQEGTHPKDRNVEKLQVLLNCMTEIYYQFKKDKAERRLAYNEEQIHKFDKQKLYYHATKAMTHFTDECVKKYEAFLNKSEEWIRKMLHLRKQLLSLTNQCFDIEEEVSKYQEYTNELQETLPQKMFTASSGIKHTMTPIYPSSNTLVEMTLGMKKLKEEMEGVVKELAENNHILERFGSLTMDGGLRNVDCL
Summary of the method: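 HEK293 cells grown in DMEM with 10% FBS at 37 °C, 5% CO2. NanoBRET assay run in dose–response per manufacturer's protocol with tracer K-5 at 0.5 μM. SEM calculated for assays run more than once.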

[6] = molecular target: Aurora kinase B (Homo sapiens) (UniProt Q96GD4); assay: Inhibition of full length recombinant human AURKB using AKRRRLSSLRA as substrate at 1 uM incubated for 40 mins in presence of [gamma-33P-ATP] by radiometric scintillation assay relative to control
Summary of the method: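 Eurofins radiometric kinase assay with ATP at Km for each kinase. Compound was tested at a single 1 μM concentration in duplicate, and the result is reported as percent of control.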

[7] = molecular target: T3, NUAK family SNF1-like kinase 1 (Homo sapiens, UniProt O60285); assay: Inhibition of recombinant human ARK5 (2 to end residues) using KKKVSRSGLYRSPSMPENLNRPR as substrate incubated for 40 mins in presence of [gamma-33ATP] by scintillation counting based radiometry assay
T3 sequence (O60285 whole entry): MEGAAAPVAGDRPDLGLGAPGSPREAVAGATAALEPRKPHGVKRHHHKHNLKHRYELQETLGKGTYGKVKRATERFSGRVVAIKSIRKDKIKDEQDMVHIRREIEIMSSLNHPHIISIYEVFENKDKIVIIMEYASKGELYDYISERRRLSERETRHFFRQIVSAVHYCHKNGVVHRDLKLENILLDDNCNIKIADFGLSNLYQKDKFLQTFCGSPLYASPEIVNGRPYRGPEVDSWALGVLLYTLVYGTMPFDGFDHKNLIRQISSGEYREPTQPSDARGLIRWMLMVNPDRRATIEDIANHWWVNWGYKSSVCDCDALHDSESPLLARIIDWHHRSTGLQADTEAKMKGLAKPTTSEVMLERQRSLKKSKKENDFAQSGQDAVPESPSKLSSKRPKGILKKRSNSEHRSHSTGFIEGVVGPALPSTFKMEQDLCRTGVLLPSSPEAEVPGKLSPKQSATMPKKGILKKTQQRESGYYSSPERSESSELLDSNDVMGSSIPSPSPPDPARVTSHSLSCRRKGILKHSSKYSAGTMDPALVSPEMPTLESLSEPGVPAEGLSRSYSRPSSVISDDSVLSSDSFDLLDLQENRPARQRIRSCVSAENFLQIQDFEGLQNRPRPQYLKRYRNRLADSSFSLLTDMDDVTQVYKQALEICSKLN
Summary of the method: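 Eurofins radiometric enzymatic assay with ATP at Km for each kinase. IC50 was derived from a 9-point dose–response curve run in duplicate.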

Aurora kinase B (Homo sapiens), sequence (Q96GD4 whole entry): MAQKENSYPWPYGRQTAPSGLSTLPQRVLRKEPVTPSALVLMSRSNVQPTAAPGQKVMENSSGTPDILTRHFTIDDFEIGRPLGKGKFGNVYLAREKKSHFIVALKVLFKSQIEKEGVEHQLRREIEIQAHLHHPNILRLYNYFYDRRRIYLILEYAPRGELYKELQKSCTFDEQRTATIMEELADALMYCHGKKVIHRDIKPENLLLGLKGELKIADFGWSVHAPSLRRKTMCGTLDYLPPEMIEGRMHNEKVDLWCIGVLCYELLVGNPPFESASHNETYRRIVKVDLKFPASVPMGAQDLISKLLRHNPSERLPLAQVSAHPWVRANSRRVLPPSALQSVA
MAP/microtubule affinity-regulating kinase 3, sequence (P27448 whole entry, the tested form may be a part): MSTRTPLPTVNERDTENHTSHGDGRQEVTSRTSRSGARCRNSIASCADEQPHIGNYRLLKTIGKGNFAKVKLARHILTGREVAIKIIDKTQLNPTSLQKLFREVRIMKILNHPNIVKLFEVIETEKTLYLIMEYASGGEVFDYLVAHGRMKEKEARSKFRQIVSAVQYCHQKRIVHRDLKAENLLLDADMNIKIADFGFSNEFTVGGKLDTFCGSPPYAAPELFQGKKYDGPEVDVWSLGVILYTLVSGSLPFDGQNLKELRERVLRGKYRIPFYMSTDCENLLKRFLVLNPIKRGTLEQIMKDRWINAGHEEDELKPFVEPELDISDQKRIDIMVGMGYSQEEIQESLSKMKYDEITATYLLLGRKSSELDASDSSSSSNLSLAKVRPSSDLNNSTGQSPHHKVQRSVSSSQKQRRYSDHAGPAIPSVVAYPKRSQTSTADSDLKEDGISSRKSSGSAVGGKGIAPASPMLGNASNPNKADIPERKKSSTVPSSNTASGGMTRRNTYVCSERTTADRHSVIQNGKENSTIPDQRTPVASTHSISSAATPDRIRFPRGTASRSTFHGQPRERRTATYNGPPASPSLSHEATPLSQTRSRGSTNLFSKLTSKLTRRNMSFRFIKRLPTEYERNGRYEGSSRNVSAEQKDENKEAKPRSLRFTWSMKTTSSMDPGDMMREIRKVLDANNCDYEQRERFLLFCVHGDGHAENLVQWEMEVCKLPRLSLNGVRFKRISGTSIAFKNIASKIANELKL

For `NS(=O)(=O)c1ccc(CNc2nc(Nc3cccc(CN4CCOCC4)c3)ncc2C2CC2)cc1`, the Peff [1] was 7.09 10^-7 cm/s, the pIC50 [2] was under 5.00 and the pIC50 [3] was under 5.00. For the same compound, the Kinetic_solubility [4] was 118.7 µM, the pIC50 [5] was 5.69 and the % control [6] was 51%.
For `NS(=O)(=O)c1ccc(CNc2nc(Nc3cccc(CN4CCOCC4)c3)ncc2Br)cc1`, the Peff ([1]; BLD = below limit of detection) was “Bld”, the pIC50 [2] was under 5.00 and the pIC50 [7] was 6.77. For the same compound, the pIC50 [3] was under 5.00, the Kinetic solubility [4] was 4.7 µM and the pIC50 [5] was under 5.00. It also gave a % control [6] of 7%.
With `c1cc(CN2CCOCC2)cc(Nc2nccc(NCCc3cnc[nH]3)n2)c1` the Peff [1] was 1.66 10^-7 cm/s, the pIC50 [2] was under 5.00 and the pIC50 [7] was 6.75. The pIC50 [3] was under 5.00, the Kinetic solubility [4] was 200 µM and the pIC50 [5] was under 5.00. It also gave a % control [6] of 5%.
With `NS(=O)(=O)c1ccc(CNc2nc(Nc3cccc(NC(=O)N4CCCC4)c3)ncc2Br)cc1` the Peff ([1]; BLD = below limit of detection) was “Bld”, the pIC50 [2] was under 5.00 and the pIC50 [7] was 6.50. The pIC50 [3] was under 5.00, the Kinetic_solubility [4] was 20 µM and the pIC50 [5] was 5.21. For the same compound, the % control [6] was 6%.
